Legend:
[1] = biological target: Replicase polyprotein 1ab (Severe acute respiratory syndrome-related coronavirus) (UniProt P0C6X7); experiment: Inhibition of SARS coronavirus 3C-like protease at 200 uM after 60 mins by FRET assay
[2] = biological target: T1, Replicase polyprotein 1ab (Severe acute respiratory syndrome-related coronavirus, UniProt P0C6X7); experiment: Inhibition of SARS coronavirus 3C-like protease after 60 mins by FRET assay
[3] = biological target: T1, Replicase polyprotein 1ab; experiment: Non-competitive inhibition of SARS coronavirus 3C-like protease by Dixon plot analysis
Method in brief: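 Inhibition mode comes from FRET protease rates at substrate concentrations of 2.5, 5.0 and 10.0 µM across several inhibitor concentrations. Ki is taken from Dixon (1/V versus [I]) and Lineweaver-Burk plots; type is assigned from Vmax versus inhibitor concentration. Triplicate experiments.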

## CC(=O)Oc1cc2c(cc1C(C)C)CC[C@H]1[C@](C)(CO)CCC[C@]21C
[1]
  inhibition: 78.6%
[2]
  IC50: 129 µM

## CC(C)c1cc2c(cc1O)[C@@]1(C)CCC[C@@](C)(CO)[C@@H]1CC2 [18-HYDROXYFERRUGINOL]
[1]
  inhibition: 45.8%
[2]
  IC50: 221 µM

## CC(C)c1cc2c(cc1O)[C@@]1(C)CCC[C@@](C)(C=O)[C@@H]1CC2 [18-OXOFERRUGINOL]
[1]
  inhibition: 70.5%
[2]
  IC50: 163 µM

## CC(C)C1=CC2=CC[C@@H]3[C@](C)(CCC[C@@]3(C)C(=O)O)[C@H]2CC1 [ABIETIC ACID]
[1]
  inhibition: 58%
[2]
  IC50: 189 µM

## O=c1cc(-c2ccc(O)c(-c3c(O)cc(O)c4c(=O)cc(-c5ccc(O)cc5)oc34)c2)oc2cc(O)cc(O)c12 [AMENTOFLAVONE]
[3]
  Ki: 13.8 µM

## O=c1cc(-c2ccc(O)cc2)oc2cc(O)cc(O)c12 [APIGENIN]
[1]
  inhibition: 40%
[2]
  IC50: 281 µM

## COc1ccc(-c2cc(=O)c3c(O)cc(O)cc3o2)cc1-c1c(O)cc(O)c2c(=O)cc(-c3ccc(O)cc3)oc12 [BILOBETIN]
[3]
  Ki: 80.4 µM
[2]
  IC50: 72.3 µM

## CC(C)c1cc2c(cc1O)[C@@]1(C)CCCC(C)(C)[C@@H]1CC2 [FERRUGINOL]
[1]
  inhibition: 92.7%
[2]
  IC50: 49.6 µM

## COc1cc(O)c2c(=O)cc(-c3ccc(OC)c(-c4c(O)cc(O)c5c(=O)cc(-c6ccc(O)cc6)oc45)c3)oc2c1 [GINKGETIN]
[3]
  Ki: 30.2 µM
[2]
  IC50: 32 µM

## CC(C)c1cc2c(cc1O)[C@@]1(C)CC[C@H](O)C(C)(C)[C@@H]1CC2 [HINOKIOL]
[1]
  inhibition: 39.1%
[2]
  IC50: 233 µM

## C=C[C@@]1(C)CC[C@H]2C(=CC[C@@H]3[C@]2(C)CCC[C@@]3(C)C(=O)O)C1 [ISOPIMARIC ACID]
[1]
  inhibition: 28.9%
[2]
  IC50: 283 µM

## C=C1CC[C@H]2[C@](C)(CO)CCC[C@]2(C)[C@H]1CC/C(C)=C\CO [KAYADIOL]
[1]
  inhibition: 75.2%
[2]
  IC50: 138 µM

## O=c1cc(-c2ccc(O)c(O)c2)oc2cc(O)cc(O)c12 [LUTEOLIN]
[2]
  IC50: 20 µM

## COC(=O)[C@]1(C)CCC[C@]2(C)c3ccc(C(C)C)cc3CC[C@@H]12 [METHYL DEHYDROABIETATE]
[1]
  inhibition: 46.7%
[2]
  IC50: 207 µM

## COc1ccc(-c2cc(=O)c3c(O)cc(O)c(-c4cc(-c5cc(=O)c6c(O)cc(OC)cc6o5)ccc4OC)c3o2)cc1 [SCIADOPITISIN]
[3]
  Ki: 35.6 µM
[2]
  IC50: 38.4 µM

— ChEMBL document CHEMBL1275337, “Biflavonoids from Torreya nucifera displaying SARS-CoV 3CL(pro) inhibition” (Bioorg Med Chem, 2010)
